FLuc inh counter: counter-screen for luciferase assay inhibitors: firefly luciferase inhibition; ATPLite firefly luciferase biochemical luminescence, 10 min; inhibition, % at 10 µM; actives 1.5% (n = 200,000); AID 1006;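 active = inhibition above about 50% when tested at 10 µM, limit read from the data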
Target sequence (P08659 whole entry, looked up): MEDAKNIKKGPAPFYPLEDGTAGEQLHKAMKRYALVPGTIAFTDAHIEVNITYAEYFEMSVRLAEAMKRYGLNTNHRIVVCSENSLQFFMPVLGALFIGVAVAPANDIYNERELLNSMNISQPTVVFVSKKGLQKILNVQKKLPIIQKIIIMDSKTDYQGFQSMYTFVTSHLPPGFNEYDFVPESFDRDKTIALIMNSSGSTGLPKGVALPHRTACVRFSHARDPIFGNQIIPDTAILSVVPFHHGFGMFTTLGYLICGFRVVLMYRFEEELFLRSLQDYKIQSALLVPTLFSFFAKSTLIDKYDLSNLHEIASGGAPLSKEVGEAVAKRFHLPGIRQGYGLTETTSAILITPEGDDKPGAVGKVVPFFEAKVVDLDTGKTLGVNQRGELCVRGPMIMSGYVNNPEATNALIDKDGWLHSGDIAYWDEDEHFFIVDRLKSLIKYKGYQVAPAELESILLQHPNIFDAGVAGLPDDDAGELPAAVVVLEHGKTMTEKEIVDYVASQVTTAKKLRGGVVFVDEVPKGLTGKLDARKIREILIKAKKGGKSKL
FLuc stim CS: firefly luciferase counter-screen for stimulation assays | 200,000 tested, under 10 active | ATPlite luciferase biochemical, luminescence, 10 min; 0 = ATP-free wells, 1 = DMSO control | activation factor at 10 µM | P08659;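 active = luciferase activation factor, scaled between plate controls, of at least 2 with compound at 10 µM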
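Material: Luciferase/luciferin reagent mix | Doses: Test compounds dosed from 2 mM stocks in 100% DMSO | Timing: 10 min incubation after luciferase reagent addition, room temperature | Measured by: Luminescence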
HSP90 inh: inhibitors of HSP90 luciferase refolding in rabbit reticulocyte lysate | luciferase refolding luminescence, 3 h | inhibition, % at 5.6 µM | actives 0.91% (n = 290,000) | AID 1789;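 active = inhibition above the screen-wide mean plus 3 SD, computed separately per campaign, cut at about 16% in these data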;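 also: inhibitors lower the luminescence because luciferase stays unfolded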
TRAIL sens C8: caspase-8 TRAIL sensitization | NB7+C8 cells + TRAIL, ATPlite viability luminescence | inhibition (viability loss, TRAIL sensitization), % at 10 µM | actives 1% (n = 360,000);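 active = compounds causing at least 50% loss of cell viability in the single-dose screen, relative to plate controls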
PPC-1+TRAIL kill: PPC-1 cancer cell killing with TRAIL present. AID 1443. actives 0.41% (n = 220,000). cell killing (% activity), % at 4 µM or 5 µM. PPC-1 cells + TRAIL, ATPLite viability luminescence;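 active = cell killing above 50% in the first pass at 4 µM, then a duplicate retest at 5 µM averaging 50% or more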
Each line names hits and unclear results; the compound was inactive in the other large screens. A selection: hits, their analogues and other compounds. The true share with any hit is near 2%.

O=C(N/N=C\c1ccc(CNS(=O)(=O)c2ccc(Cl)cc2)o1)C(=O)Nc1ccc(Oc2ccccc2)cc1	TRAIL sens C8 54
COc1ccc(OC)c(S(=O)(=O)Nc2ccc(-c3ccc4nncn4n3)cc2)c1	TRAIL sens C8 65.8 (no result: FLuc inh counter, FLuc stim CS, HSP90 inh, PPC-1+TRAIL kill)
Cc1cc(C)c(C#N)c(SCC(=O)Nc2cc(C)on2)n1	none (no result: FLuc inh counter, FLuc stim CS, HSP90 inh, PPC-1+TRAIL kill)
COc1ccccc1NC1=C(N2CCCCC2)C(=O)c2ccccc2C1=O	PPC-1+TRAIL kill 72
O=C(OCC(=O)c1ccc(Cl)s1)c1ccccn1	FLuc inh counter 57.1
COc1ccccc1Nc1nc(-c2sc(NC(=O)C(C)(C)C)nc2C)cs1	none
N=c1n(CC(=O)c2ccc(Br)s2)c2ccccc2n1Cc1ccccc1	TRAIL sens C8 55.6 (no result: FLuc inh counter, FLuc stim CS)
O=C(CCl)Nc1ccc(Oc2cnc3ccccc3n2)cc1	TRAIL sens C8 93
COc1cc(C(=O)OCC(=O)c2c[nH]c3ccccc23)ccc1OCC(=O)N1CCOCC1	none
CCCCCc1cc(=O)oc2c(C(CCN3CCCCC3)c3cc(OC)c(OC)c(OC)c3)c(OC)cc(OC)c12 (stereo not drawn)	TRAIL sens C8 67 (no result: FLuc inh counter, FLuc stim CS, HSP90 inh)
CCOC(=O)[C@]12CCCC=C1N(Cc1ccc(Cl)cc1Cl)C(=O)[C@H](CC(=O)NCc1cccc3ccccc13)C2	none (no result: FLuc inh counter, FLuc stim CS, HSP90 inh, PPC-1+TRAIL kill)
O=C(CCl)Nc1ncc(S(=O)(=O)c2ccc([N+](=O)[O-])cc2)s1	TRAIL sens C8 51.0 (no result: FLuc inh counter, FLuc stim CS, HSP90 inh, PPC-1+TRAIL kill)
N/C(=N\OC(=O)c1ccc(=O)n(Cc2ccccc2)c1)c1ccccn1	none
CCOC(=O)c1sc(NC(=O)c2ccccc2OC)nc1C	FLuc inh counter 62, TRAIL sens C8 61
CCC(=O)Nc1cccc(-c2cnc3ccccc3n2)c1	none
O=c1[nH][nH]c(C(F)(F)F)c1C=NCc1cccs1	none
N#Cc1nc(NCC(F)F)nc(Nc2cc(F)cc(F)c2)n1	TRAIL sens C8 50 (no result: FLuc inh counter, FLuc stim CS, HSP90 inh, PPC-1+TRAIL kill)
COc1ccccc1-c1cc(C(=O)NC2CCN(C)CC2)c2ccc(Cl)c(C)c2n1	TRAIL sens C8 70 (no result: FLuc inh counter, FLuc stim CS, PPC-1+TRAIL kill)
O=C(N/N=C/c1ccc(Cl)cc1)c1ccc2nc[nH]c2c1	none (no result: FLuc inh counter, FLuc stim CS, HSP90 inh, PPC-1+TRAIL kill)
CCS(=O)(=O)Nc1ccc(-c2nc3cccnc3s2)cc1	FLuc inh counter 67, HSP90 inh 36
CCOC(=O)c1ccc2c(c1)nc(-c1ccccn1)n2CC	TRAIL sens C8 56 (no result: FLuc inh counter, FLuc stim CS, PPC-1+TRAIL kill)
N#Cc1c(/N=C/c2ccco2)sc2c1CCC2	FLuc inh counter 50
O=C(N/N=C1\CCCc2ccccc21)c1ccc([N+](=O)[O-])cc1	FLuc inh counter 61
O=c1[nH]nc(SCc2cc(Cl)ccc2Cl)c(=O)[nH]1	none (no result: FLuc inh counter, FLuc stim CS)
COc1cc2c(cc1OC)-c1nnc(C)n1C(C)(C)C2	PPC-1+TRAIL kill 66
O=C(Nc1ccc2cn[nH]c2c1)c1c(Cl)cccc1Cl	none
Cc1ccnc(NC(=O)c2ccc(Br)s2)c1	TRAIL sens C8 55 (no result: FLuc inh counter, FLuc stim CS, PPC-1+TRAIL kill)
Clc1nc(-c2ccccn2)nc2scc(-c3ccccc3)c12	FLuc inh counter 97, PPC-1+TRAIL kill 72
C=CCN=c1scc(C)n1/N=C/c1ccc(O)c(O)c1	none
CCN(CC)S(=O)(=O)c1cc(C(=O)OCC(=O)Nc2ccc(-c3nc4ccc(C)cc4s3)cc2)ccc1F	TRAIL sens C8 74
CCc1nc2ccccc2n1Cc1ccc(OC)c(OC)c1	none
CC(NC(=O)c1sc2ccccc2c1Cl)C1CCCO1 (stereo not drawn)	FLuc inh counter 63
COc1ccc(S(=O)(=O)N2CCCCC2c2cc(C(=O)N3CCOCC3)no2)cc1 (stereo not drawn)	none (no result: FLuc inh counter, FLuc stim CS, HSP90 inh, PPC-1+TRAIL kill)
CC(C)CC(=O)c1c[nH]c(C(=O)NCc2ccc(F)cc2)c1	none (no result: FLuc inh counter, FLuc stim CS, PPC-1+TRAIL kill)
Cc1nn(-c2ccccc2)c(Cl)c1C(=O)N1CCN(c2ncnc3c2cnn3-c2ccccc2)CC1	TRAIL sens C8 73
Cc1c(C(=O)NNC(=O)c2ccccc2O)oc2ccccc12	none (no result: FLuc inh counter, FLuc stim CS, HSP90 inh, PPC-1+TRAIL kill)
O=c1cc(-c2ccccc2)oc2ccc(O)cc12	none (no result: FLuc inh counter, FLuc stim CS)
Cc1ccc(S(=O)(=O)Oc2ccc(/C=N/NC(=O)c3nn(C)cc3Cl)cc2)cc1	none
COc1ccc(-c2cnnc(N/N=C/c3ccc(O)cc3)n2)cc1	FLuc inh counter 73.0
COc1ccc(C2C(C(=O)N3CCN(c4ccccc4)CC3)c3ccccc3C(=O)N2C)cc1 (stereo not drawn)	TRAIL sens C8 59
COc1ccc(C)cc1Nc1nc(N)c2ccccc2n1	none (no result: FLuc inh counter, FLuc stim CS, PPC-1+TRAIL kill)
Clc1ccc(-c2cn3nc4c(nc3n2)CCCC4)cc1	FLuc inh counter 59
N/C(=N\OC(=O)c1ccc(F)cc1)c1cccc([N+](=O)[O-])c1	none (no result: FLuc inh counter, FLuc stim CS, PPC-1+TRAIL kill)
COC(=O)C(C)Oc1cc(OC(C)C(=O)OC)c2c(-c3ccccc3)cc(=O)oc2c1 (stereo not drawn)	none (no result: FLuc inh counter, FLuc stim CS, PPC-1+TRAIL kill)

Screens (PubChem)
